{"source": "ChEMBL document CHEMBL1129082", "about": "“Approaches to short-acting neuromuscular blocking agents: nonsymmetrical bis-tetrahydroisoquinolinium mono- and diesters” (1996)", "key": {"Felis catus [1]": {"system": "Felis catus", "assay": "Vagal response in anesthetized cats; '++ ' means significant inhibition at ED95 or slightly higher doses", "format": "functional, organism-based", "procedure,_shortened": "(§1)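 Chloralose-anesthetized, ventilated cats kept at 37-38 °C. Nerve stimulated for 10 s every 5 min at 20 Hz, 0.5 ms, supramaximal 10-15 V. Heart rate from the ECG and arterial pressure via a femoral cannula used as the vagal read-out.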"}, "Felis catus [2]": {"system": "Felis catus", "assay": "Blockade duration is the time from injection to 95% control in anesthetized cats", "format": "functional", "procedure,_shortened": "(§2)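 Cats kept under chloralose anesthesia, with supplemental iv doses as needed. Trachea cannulated and ventilated with room air at 20 mL/kg and 20 strokes/min. Arterial pressure taken from a right femoral artery cannula, and heart rate from the ECG. Core temperature held at 37-38 °C by radiant heat.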"}, "Felis catus [3]": {"system": "Felis catus", "assay": "Effective dose for anesthetized cats; Range is 0.3-0.5 mg/Kg", "format": "functional", "procedure,_shortened": "as §2"}, "Felis catus [4]": {"system": "Felis catus", "assay": "Vagal response in anesthetized cats", "format": "functional", "procedure,_shortened": "as §1"}, "Felis catus [5]": {"system": "Felis catus", "assay": "Effective dose for anesthetized cats", "format": "functional", "procedure,_shortened": "as §2"}, "Felis catus [6]": {"system": "Felis catus", "assay": "Effective dose for anesthetized cats; Range is 0.3-0.4 mg/Kg", "format": "functional"}, "Felis catus [7]": {"system": "Felis catus", "assay": "Blockade duration is the time from injection to 95% control in anesthetized cats; Range is 7-8 min", "format": "functional", "procedure,_shortened": "as §2"}, "Felis catus [8]": {"system": "Felis catus", "assay": "Vagal response in anesthetized cats; '+++ ' means significant inhibition at doses that produce neuromuscular blockade", "format": "functional, organism-based", "procedure,_shortened": "(§3)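 Anesthetized cats given supplemental iv α-chloralose as needed, tracheally cannulated and ventilated with room air (20 mL/kg, 20 strokes/min), core temperature held at 37–38 °C. Right vagus crushed distal to the nodose ganglia and stimulated for 10 s every 5 min (20 Hz, 0.5 ms, 10–15 V supramaximal). Femoral arterial pressure recorded; heart rate taken from the ECG.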"}, "Felis catus [9]": {"system": "Felis catus", "assay": "Vagal response in anesthetized cats; '++++ ' means significant inhibition in the absence of neuromuscular blockade", "format": "functional, organism-based", "procedure,_shortened": "as §1"}, "Felis catus [10]": {"system": "Felis catus", "assay": "Effective dose for anesthetized cats; Range is 0.7-0.8 mg/Kg", "format": "functional", "procedure,_shortened": "as §2"}, "Felis catus [11]": {"system": "Felis catus", "assay": "Blockade duration is the time from injection to 95% control in anesthetized cats; Range is 12-13 min", "format": "functional"}, "Felis catus [12]": {"system": "Felis catus", "assay": "Neuromuscular blocking property by neostigmine reversal in anesthetized cats at dose of 0.55 mg/Kg; Not recorded", "format": "functional, organism-based"}, "Felis catus [13]": {"system": "Felis catus", "assay": "Blockade duration is the time from injection to 95% control in anesthetized cats; Range is 8-12 min", "format": "functional", "procedure,_shortened": "as §2"}, "Felis catus [14]": {"system": "Felis catus", "assay": "Effective dose for anesthetized cats; Range is 0.12-0.20 mg/Kg", "format": "functional", "procedure,_shortened": "as §2"}, "Felis catus [15]": {"system": "Felis catus", "assay": "Vagal response in anesthetized cats; '++++' means significant inhibition in the absence of neuromuscular blockade", "format": "functional, organism-based", "procedure,_shortened": "as §3"}, "Felis catus [16]": {"system": "Felis catus", "assay": "Effective dose for anesthetized cats; Range is 4-7 mg/Kg", "format": "functional"}, "Felis catus [17]": {"system": "Felis catus", "assay": "Blockade duration is the time from injection to 95% control in anesthetized cats; Range is 8-9 min", "format": "functional", "procedure,_shortened": "as §2"}, "Felis catus [18]": {"system": "Felis catus", "assay": "Effective dose for anesthetized cats; Range is 0.5-0.7 mg/Kg", "format": "functional", "procedure,_shortened": "as §2"}}, "data": [{"smiles": "COc1cc2c(c(OC)c1OC)C[N+](C)(CCC(=O)OCCCCCCOC(=O)CC[N+]1(C)CCc3cc(OC)c(OC)c(OC)c3C1)CC2.[I-].[I-]", "note": "(configuration not stated)", "values": [{"measurement": "Vagal response", "setting": "Felis catus [1]", "result": "significant inhibition at ED95 or slightly higher doses"}, {"measurement": "Blockade duration", "setting": "Felis catus [2]", "result": 8, "unit": "min"}, {"measurement": "ED95", "setting": "Felis catus [3]", "result": 0.3, "unit": "mg/kg"}]}, {"smiles": "COc1ccc(C[C@@H]2c3cc(OC)c(OC)cc3CC[N+]2(C)CCC(=O)OCCCCCOC(=O)CC[N+]2(C)CCc3cc(OC)c(OC)cc3[C@H]2Cc2ccc(OC)c(OC)c2)cc1OC.O=S(=O)([O-])c1ccccc1.O=S(=O)([O-])c1ccccc1", "note": "(some centres not stated)", "values": [{"measurement": "Vagal response", "setting": "Felis catus [4]", "result": 0}, {"measurement": "Blockade duration", "setting": "Felis catus [2]", "result": 14.6, "unit": "min"}, {"measurement": "ED95", "setting": "Felis catus [5]", "result": 0.16, "unit": "mg/kg"}]}, {"smiles": "COc1ccc(C[C@@H]2c3cc(OC)c(OC)cc3CC[N+]2(C)CCCCCCCCCOC(=O)CC[N+]2(C)CCc3c(cc(OC)c(OC)c3OC)C2)cc1OC.[I-].[I-]", "note": "(some centres not stated)", "values": [{"measurement": "Vagal response", "setting": "Felis catus [1]", "result": "significant inhibition at ED95 or slightly higher doses"}, {"measurement": "Blockade duration", "setting": "Felis catus [2]", "result": 10, "unit": "min"}, {"measurement": "ED95", "setting": "Felis catus [5]", "result": 0.26, "unit": "mg/kg"}]}, {"smiles": "COc1ccc(C[C@@H]2c3cc(OC)c(OC)cc3CC[N+]2(C)CCCCCCCCCCCOC(=O)CC[N+]2(C)CCc3cc(OC)c(OC)c(OC)c3C2)cc1OC.[I-].[I-]", "note": "(some centres not stated)", "values": [{"measurement": "Vagal response", "setting": "Felis catus [1]", "result": "significant inhibition at ED95 or slightly higher doses"}, {"measurement": "Blockade duration", "setting": "Felis catus [2]", "result": 8, "unit": "min"}, {"measurement": "ED95", "setting": "Felis catus [6]", "result": 0.3, "unit": "mg/kg"}]}, {"smiles": "COc1ccc(C[C@@H]2c3cc(OC)c(OC)cc3CC[N+]2(C)CCCCCCCCCCCOC(=O)CC[N+]2(C)CCc3cc(OC)c(OC)cc3C2)cc1OC.[I-].[I-]", "note": "(some centres not stated)", "values": [{"measurement": "Vagal response", "setting": "Felis catus [1]", "result": "significant inhibition at ED95 or slightly higher doses"}, {"measurement": "Blockade duration", "setting": "Felis catus [7]", "result": 8, "unit": "min"}, {"measurement": "ED95", "setting": "Felis catus [5]", "result": 0.3, "unit": "mg/kg"}]}, {"smiles": "COc1ccc(C[C@@H]2c3cc(OC)c(OC)cc3CC[N+]2(C)CCCCOC(=O)CCCCOC(=O)CC[N+]2(C)CCc3cc(OC)c(OC)c(OC)c3C2)cc1OC.[I-].[I-]", "note": "(some centres not stated)", "values": [{"measurement": "Vagal response", "setting": "Felis catus [8]", "result": "significant inhibition at doses that produce neuromuscular blockade"}, {"measurement": "Blockade duration", "setting": "Felis catus [2]", "result": 8, "unit": "min"}, {"measurement": "ED95", "setting": "Felis catus [5]", "result": 0.5, "unit": "mg/kg"}]}, {"smiles": "C=CC[N+]1(CCC(=O)OCCCCCCCCC[N+]2(CC=C)CCc3cc(OC)c(OC)cc3[C@H]2Cc2ccc(OC)c(OC)c2)CCc2c(cc(OC)c(OC)c2OC)C1.[Br-].[Br-]", "note": "(some centres not stated)", "values": [{"measurement": "Vagal response", "setting": "Felis catus [9]", "result": "significant inhibition in the absence of neuromuscular blockade"}, {"measurement": "Blockade duration", "setting": "Felis catus [7]", "result": 8, "unit": "min"}, {"measurement": "ED95", "setting": "Felis catus [10]", "result": 0.7, "unit": "mg/kg"}]}, {"smiles": "COc1ccc(C[C@@H]2c3cc(OC)c(OC)cc3CC[N+]2(C)CCCCCCCCCOC(=O)CC[N+]2(C)CCC34c5c6ccc(OC)c5OC3[C@@H](OC)C=CC4[C@H]2C6)cc1OC.[I-].[I-]", "note": "(some centres not stated)", "values": [{"measurement": "Vagal response", "setting": "Felis catus [8]", "result": "significant inhibition at doses that produce neuromuscular blockade"}, {"measurement": "Blockade duration", "setting": "Felis catus [11]", "result": 13, "unit": "min"}, {"measurement": "ED95", "setting": "Felis catus [6]", "result": 0.3, "unit": "mg/kg"}]}, {"smiles": "COc1ccc(C[C@@H]2c3cc(OC)c(OC)cc3CC[N+]2(C)CCCCCCCCCOC(=O)CC[N+]2(C)CCc3cc(OC)c(OC)cc3[C@H]2Cc2ccc(OC)c(OC)c2)cc1OC.[I-].[I-]", "note": "(some centres not stated)", "values": [{"measurement": "Vagal response", "setting": "Felis catus [4]", "result": 0}, {"measurement": "Blockade duration", "setting": "Felis catus [2]", "result": 15, "unit": "min"}, {"measurement": "ED95", "setting": "Felis catus [5]", "result": 0.1, "unit": "mg/kg"}, {"measurement": "Neostigmine reversal", "setting": "Felis catus [12]", "result": "Not recorded"}]}, {"smiles": "COc1ccc(C[C@@H]2c3cc(OC)c(OC)cc3CC[N+]2(C)CCC(=O)OCCCCCCOC(=O)CC[N+]2(C)CCc3c(cc(OC)c(OC)c3OC)C2)cc1OC.[I-].[I-]", "note": "(some centres not stated)", "values": [{"measurement": "Vagal response", "setting": "Felis catus [4]", "result": 0}, {"measurement": "Blockade duration", "setting": "Felis catus [13]", "result": 12, "unit": "min"}, {"measurement": "ED95", "setting": "Felis catus [14]", "result": 0.12, "unit": "mg/kg"}]}, {"smiles": "C=CC[N+]1(CCCCCCCCCOC(=O)CC[N+]2(C)CCC34c5c6ccc(OC)c5OC3[C@@H](OC)C=CC4[C@H]2C6)CCc2cc(OC)c(OC)cc2[C@H]1Cc1ccc(OC)c(OC)c1.[Br-].[Br-]", "note": "(some centres not stated)", "values": [{"measurement": "Vagal response", "setting": "Felis catus [15]", "result": "significant inhibition in the absence of neuromuscular blockade"}, {"measurement": "Blockade duration", "setting": "Felis catus [2]", "result": 3, "unit": "min"}, {"measurement": "ED95", "setting": "Felis catus [16]", "result": 4, "unit": "mg/kg"}]}, {"smiles": "COc1ccc(C[C@@H]2c3cc(OC)c(OC)cc3CC[N+]2(C)CCCCCCCCCCCOC(=O)CC[N+]2(C)CCc3c(cc(OC)c(OC)c3OC)C2)cc1OC.[I-].[I-]", "note": "(some centres not stated)", "values": [{"measurement": "Vagal response", "setting": "Felis catus [1]", "result": "significant inhibition at ED95 or slightly higher doses"}, {"measurement": "Blockade duration", "setting": "Felis catus [17]", "result": 9, "unit": "min"}, {"measurement": "ED95", "setting": "Felis catus [18]", "result": 0.5, "unit": "mg/kg"}]}]}
